Experiment [1] has as its target Adenylate cyclase. The experiment in a line: Adenylate cyclase activity measured as PA2. It counts as protein assay.
In experiment [2] the target is Glucagon receptor (Rattus norvegicus, UniProt P30082). The experiment in a line: Glucagon receptor binding measured as 50% inhibitory concentration. The gist of the method: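 Membranes (50 µg protein) were taken from the livers of male Sprague Dawley rats (200-250 g), purified on a sucrose gradient. […] Nonspecific binding was defined with excess unlabeled peptide and subtracted. Run in triplicate, repeated twice.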
Chain of Glucagon receptor (P30082 whole entry): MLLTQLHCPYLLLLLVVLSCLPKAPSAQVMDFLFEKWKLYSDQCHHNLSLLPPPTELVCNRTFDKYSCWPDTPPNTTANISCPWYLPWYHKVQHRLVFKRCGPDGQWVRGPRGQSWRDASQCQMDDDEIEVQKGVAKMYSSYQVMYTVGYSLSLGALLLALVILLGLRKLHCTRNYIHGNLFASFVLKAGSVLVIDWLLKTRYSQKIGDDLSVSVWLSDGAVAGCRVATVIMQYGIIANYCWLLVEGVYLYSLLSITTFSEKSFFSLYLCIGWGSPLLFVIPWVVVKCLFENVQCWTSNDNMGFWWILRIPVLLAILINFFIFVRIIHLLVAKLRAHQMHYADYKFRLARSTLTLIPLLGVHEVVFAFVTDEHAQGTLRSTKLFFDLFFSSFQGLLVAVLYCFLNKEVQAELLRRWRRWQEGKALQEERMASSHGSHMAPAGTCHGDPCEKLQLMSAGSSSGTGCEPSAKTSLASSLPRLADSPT

Experiment [3] addresses T1, Adenylate cyclase (Rattus norvegicus) (UniProt D4A3N4+P26770+Q04400+P26769+Q03343+P40146+Q8CFM9+P21932). The experiment can be described thus: Adenylate cyclase activity measured as percentage stimulation. The format is protein assay. Details: concentration or dose not given beside the values.
Experiment [4] has as its target Adenylate cyclase. The experiment in a line: Adenylate cyclase activity measured as 50% inhibitory concentration. It counts as protein assay.
Experiment [5] concerns the target T1, Adenylate cyclase (Rattus norvegicus). The experiment can be described thus: Adenylate cyclase activity measured as percentage stimulation at (20uM). The format is protein assay. Put shortly:
(§1)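 Rat liver plasma membranes (35 µg protein) incubated in 0.1 mL of 25 mM Tris (pH 7.5) with 0.4% BSA, 1 mM [α-32P]ATP, 5 mM MgCl2, GTP, 1 mM EDTA, 1 mM cAMP with [3H]cAMP tracer, and a phosphocreatine/creatine phosphokinase ATP-regenerating system. Labeled cAMP was isolated on Dowex cation-exchange and alumina columns.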

Experiment [6] shares this target. The experiment in a line: Adenylate cyclase activity measured as percentage stimulation at (1 uM). The format is protein assay. Put shortly:
as §1

Experiment [7] shares this target. The experiment in a line: Adenylate cyclase activity measured as percentage stimulation at 20 uM. The format is protein assay. Put shortly: as §1

SMILES strings stand for the structures. Where a SMILES comes first, the peptide text is derived from it. Bridges are numbered along the chain shown (N, C = ends).

For `CSCC[C@H](NC(=O)[C@H](CC(C)C)NC(=O)[C@H](Cc1c[nH]c2ccccc12)NC(=O)[C@H](CCC(N)=O)NC(=O)[C@@H](NC(=O)[C@H](Cc1ccccc1)NC(=O)[C@H](CC(=O)O)NC(=O)[C@H](CCC(N)=O)NC(=O)[C@H](C)NC(=O)[C@H](CCCN=C(N)N)NC(=O)[C@H](CCCN=C(N)N)NC(=O)[C@H](CO)NC(=O)[C@H](CC(=O)O)NC(=O)[C@H](CC(C)C)NC(=O)[C@H](Cc1ccc(O)cc1)NC(=O)[C@H](CCCCN)NC(=O)[C@H](CO)NC(=O)[C@H](Cc1ccc(O)cc1)NC(=O)[C@H](CC(=O)O)NC(=O)[C@H](CO)NC(=O)[C@@H]1CCC(=O)NCCCC[C@H](NC(=O)[C@H](CO)NC(=O)[C@@H](N)Cc2c[nH]cn2)C(=O)NCC(=O)N[C@@H]([C@@H](C)O)C(=O)N[C@@H](Cc2ccccc2)C(=O)N1)C(C)C)C(=O)N[C@@H](CC(N)=O)C(=O)N[C@H](C(=O)O)[C@@H](C)O` (H-HSKGTFESDYSKYLDSRRAQDFVQWLMNT-OH; lactam 3-7), in experiment [1], the pA2 is listed as 8.28. Besides, the IC50 in experiment [2] was 0.006 µM.

In turn, `CSCC[C@H](NC(=O)[C@H](CC(C)C)NC(=O)[C@H](Cc1c[nH]c2ccccc12)NC(=O)[C@H](CCC(N)=O)NC(=O)[C@@H](NC(=O)[C@H](Cc1ccccc1)NC(=O)[C@H](CC(=O)O)NC(=O)[C@H](CCC(N)=O)NC(=O)[C@H](C)NC(=O)[C@H](CCCN=C(N)N)NC(=O)[C@H](CCCN=C(N)N)NC(=O)[C@H](CO)NC(=O)[C@H](CC(=O)O)NC(=O)[C@H](CC(C)C)NC(=O)[C@H](Cc1ccc(O)cc1)NC(=O)[C@H](CCCCN)NC(=O)[C@H](CO)NC(=O)[C@H](Cc1ccc(O)cc1)NC(=O)[C@@H]1CCC(=O)NCCCC[C@H](NC(=O)CNC(=O)[C@H](CCC(N)=O)NC(=O)[C@H](CO)NC(=O)[C@@H](N)Cc2c[nH]cn2)C(=O)N[C@@H](Cc2ccccc2)C(=O)N[C@@H]([C@@H](C)O)C(=O)N[C@@H](CO)C(=O)N1)C(C)C)C(=O)N[C@@H](CC(N)=O)C(=O)N[C@H](C(=O)O)[C@@H](C)O` (H-HSQGKFTSEYSKYLDSRRAQDFVQWLMNT-OH; lactam 5-9) came in with an Activity in experiment [3] of 12%. The compound further came in with a pA2 in experiment [1] of 8.26. In experiment [4], this compound showed an EC50 of 0.39 µM. The same compound returned an IC50 in experiment [2] of 0.0002 µM.

`CSCC[C@H](NC(=O)[C@H](CC(C)C)NC(=O)[C@H](Cc1c[nH]c2ccccc12)NC(=O)[C@H](CCC(N)=O)NC(=O)[C@@H](NC(=O)[C@H](Cc1ccccc1)NC(=O)[C@H](CC(=O)O)NC(=O)[C@H](CCC(N)=O)NC(=O)[C@H](C)NC(=O)[C@H](CCCN=C(N)N)NC(=O)[C@H](CCCN=C(N)N)NC(=O)[C@H](CO)NC(=O)[C@H](CC(=O)O)NC(=O)[C@H](CC(C)C)NC(=O)[C@H](Cc1ccc(O)cc1)NC(=O)[C@H](CS)NC(=O)[C@H](CO)NC(=O)[C@H](Cc1ccc(O)cc1)NC(=O)[C@H](CC(=O)O)NC(=O)[C@H](CO)NC(=O)[C@H](CS)NC(=O)[C@H](Cc1ccccc1)NC(=O)[C@@H](NC(=O)CNC(=O)[C@H](CCC(N)=O)NC(=O)[C@H](CO)NC(=O)[C@@H](N)Cc1c[nH]cn1)[C@@H](C)O)C(C)C)C(=O)N[C@@H](CC(N)=O)C(=O)N[C@H](C(=O)O)[C@@H](C)O` (H-HSQGTFCSDYSCYLDSRRAQDFVQWLMNT-OH): in experiment [5], the Activity is 100%. In experiment [4], the EC50 worked out at 0.059 µM.

Compound `CSCC[C@H](NC(=O)[C@H](CC(C)C)NC(=O)[C@H](Cc1c[nH]c2ccccc12)NC(=O)[C@H](CCC(N)=O)NC(=O)[C@@H](NC(=O)[C@H](Cc1ccccc1)NC(=O)[C@H](CC(=O)O)NC(=O)[C@H](CCC(N)=O)NC(=O)[C@H](C)NC(=O)[C@H](CCCN=C(N)N)NC(=O)[C@H](CCCN=C(N)N)NC(=O)[C@H](CO)NC(=O)[C@H](CC(=O)O)NC(=O)[C@H](CC(C)C)NC(=O)[C@H](Cc1ccc(O)cc1)NC(=O)[C@@H]1CSSC[C@H](NC(=O)[C@H](Cc2ccccc2)NC(=O)[C@@H](NC(=O)CNC(=O)[C@H](CCC(N)=O)NC(=O)[C@H](CO)NC(=O)[C@@H](N)Cc2c[nH]cn2)[C@@H](C)O)C(=O)N[C@@H](CO)C(=O)N[C@@H](CC(=O)O)C(=O)N[C@@H](Cc2ccc(O)cc2)C(=O)N[C@@H](CO)C(=O)N1)C(C)C)C(=O)N[C@@H](CC(N)=O)C(=O)N[C@H](C(=O)O)[C@@H](C)O` (H-HSQGTFCSDYSCYLDSRRAQDFVQWLMNT-OH; disulfide 7-12) had an Activity in experiment [5] of 53%. In experiment [4], the EC50 came out at 5.9 µM. The compound further registered an IC50 in experiment [2] of 0.558 µM.

In turn, `CSCC[C@H](NC(=O)[C@H](CC(C)C)NC(=O)[C@H](Cc1c[nH]c2ccccc12)NC(=O)[C@H](CCC(N)=O)NC(=O)[C@@H](NC(=O)[C@H](Cc1ccccc1)NC(=O)[C@H](CC(=O)O)NC(=O)[C@H](CCC(N)=O)NC(=O)[C@H](CS)NC(=O)[C@H](CCCN=C(N)N)NC(=O)[C@H](CCCN=C(N)N)NC(=O)[C@H](CO)NC(=O)[C@H](CC(=O)O)NC(=O)[C@H](CS)NC(=O)[C@H](Cc1ccc(O)cc1)NC(=O)[C@H](CCCCN)NC(=O)[C@H](CO)NC(=O)[C@H](Cc1ccc(O)cc1)NC(=O)[C@H](CC(=O)O)NC(=O)[C@H](CO)NC(=O)[C@@H](NC(=O)[C@H](Cc1ccccc1)NC(=O)[C@@H](NC(=O)CNC(=O)[C@H](CCC(N)=O)NC(=O)[C@H](CO)NC(=O)[C@@H](N)Cc1c[nH]cn1)[C@@H](C)O)[C@@H](C)O)C(C)C)C(=O)N[C@@H](CC(N)=O)C(=O)N[C@H](C(=O)O)[C@@H](C)O` (H-HSQGTFTSDYSKYCDSRRCQDFVQWLMNT-OH) had an Activity in experiment [6] of 100%. Besides, the EC50 in experiment [4] worked out at 0.236 µM. Further, the IC50 in experiment [2] is 0.0137 µM.

In experiment [4], `CSCC[C@H](NC(=O)[C@H](CC(C)C)NC(=O)[C@H](Cc1c[nH]c2ccccc12)NC(=O)[C@H](CCC(N)=O)NC(=O)[C@@H](NC(=O)[C@H](Cc1ccccc1)NC(=O)[C@H](CC(=O)O)NC(=O)[C@H](CCC(N)=O)NC(=O)[C@@H]1CSSC[C@H](NC(=O)[C@H](Cc2ccc(O)cc2)NC(=O)[C@H](CCCCN)NC(=O)[C@H](CO)NC(=O)[C@H](Cc2ccc(O)cc2)NC(=O)[C@H](CC(=O)O)NC(=O)[C@H](CO)NC(=O)[C@@H](NC(=O)[C@H](Cc2ccccc2)NC(=O)[C@@H](NC(=O)CNC(=O)[C@H](CCC(N)=O)NC(=O)[C@H](CO)NC(=O)[C@@H](N)Cc2c[nH]cn2)[C@@H](C)O)[C@@H](C)O)C(=O)N[C@@H](CC(=O)O)C(=O)N[C@@H](CO)C(=O)N[C@@H](CCCN=C(N)N)C(=O)N[C@@H](CCCN=C(N)N)C(=O)N1)C(C)C)C(=O)N[C@@H](CC(N)=O)C(=O)N[C@H](C(=O)O)[C@@H](C)O` (H-HSQGTFTSDYSKYCDSRRCQDFVQWLMNT-OH; disulfide 14-19) registered an EC50 of 7.5 µM. For the same compound, in experiment [7], the Activity stood at 30%. Besides, the IC50 in experiment [2] was found to be 0.562 µM.

With `CSCC[C@H](NC(=O)[C@H](CC(C)C)NC(=O)[C@H](Cc1c[nH]c2ccccc12)NC(=O)[C@H](CCC(N)=O)NC(=O)[C@@H](NC(=O)[C@H](Cc1ccccc1)NC(=O)[C@H](CC(=O)O)NC(=O)[C@H](CCC(N)=O)NC(=O)[C@H](C)NC(=O)[C@H](CCCN=C(N)N)NC(=O)[C@H](CCCN=C(N)N)NC(=O)[C@H](CO)NC(=O)[C@H](CC(=O)O)NC(=O)[C@H](CC(C)C)NC(=O)[C@@H]1CCC(=O)NCCCC[C@H](NC(=O)[C@H](CO)NC(=O)[C@@H](NC(=O)[C@H](Cc2ccccc2)NC(=O)[C@@H](NC(=O)CNC(=O)[C@H](CCC(N)=O)NC(=O)[C@H](CO)NC(=O)[C@@H](N)Cc2c[nH]cn2)[C@@H](C)O)[C@@H](C)O)C(=O)N[C@@H](Cc2ccc(O)cc2)C(=O)N[C@@H](CO)C(=O)N[C@@H](CCCCN)C(=O)N1)C(C)C)C(=O)N[C@@H](CC(N)=O)C(=O)N[C@H](C(=O)O)[C@@H](C)O` (H-HSQGTFTSKYSKELDSRRAQDFVQWLMNT-OH; lactam 9-13), in experiment [3], the Activity turned out to be 19%. In addition, the EC50 in experiment [4] amounted to 0.023 µM. The compound further displayed an IC50 in experiment [2] of 0.652 µM.

The pA2 is a measure of antagonist potency on a negative log scale. What is called IC50 is the concentration at which inhibition is half-maximal. By EC50 is commonly meant the concentration giving half of the maximal effect.

The values are drawn from ChEMBL document CHEMBL1134594 (J Med Chem, 2001).
